Results on 4 molecules are retold here after ChEMBL document CHEMBL4354819, “Discovery of Novel Small Molecule Dual Inhibitors Targeting Toll-Like Receptors 7 and 8” (J Med Chem, 2019).

The source made the active and inactive calls. The rule behind the calls is not given here.

One data set concerns the target T1, Toll-like receptor 8 (Homo sapiens, UniProt Q9NR97).
T1 sequence (Q9NR97 whole entry): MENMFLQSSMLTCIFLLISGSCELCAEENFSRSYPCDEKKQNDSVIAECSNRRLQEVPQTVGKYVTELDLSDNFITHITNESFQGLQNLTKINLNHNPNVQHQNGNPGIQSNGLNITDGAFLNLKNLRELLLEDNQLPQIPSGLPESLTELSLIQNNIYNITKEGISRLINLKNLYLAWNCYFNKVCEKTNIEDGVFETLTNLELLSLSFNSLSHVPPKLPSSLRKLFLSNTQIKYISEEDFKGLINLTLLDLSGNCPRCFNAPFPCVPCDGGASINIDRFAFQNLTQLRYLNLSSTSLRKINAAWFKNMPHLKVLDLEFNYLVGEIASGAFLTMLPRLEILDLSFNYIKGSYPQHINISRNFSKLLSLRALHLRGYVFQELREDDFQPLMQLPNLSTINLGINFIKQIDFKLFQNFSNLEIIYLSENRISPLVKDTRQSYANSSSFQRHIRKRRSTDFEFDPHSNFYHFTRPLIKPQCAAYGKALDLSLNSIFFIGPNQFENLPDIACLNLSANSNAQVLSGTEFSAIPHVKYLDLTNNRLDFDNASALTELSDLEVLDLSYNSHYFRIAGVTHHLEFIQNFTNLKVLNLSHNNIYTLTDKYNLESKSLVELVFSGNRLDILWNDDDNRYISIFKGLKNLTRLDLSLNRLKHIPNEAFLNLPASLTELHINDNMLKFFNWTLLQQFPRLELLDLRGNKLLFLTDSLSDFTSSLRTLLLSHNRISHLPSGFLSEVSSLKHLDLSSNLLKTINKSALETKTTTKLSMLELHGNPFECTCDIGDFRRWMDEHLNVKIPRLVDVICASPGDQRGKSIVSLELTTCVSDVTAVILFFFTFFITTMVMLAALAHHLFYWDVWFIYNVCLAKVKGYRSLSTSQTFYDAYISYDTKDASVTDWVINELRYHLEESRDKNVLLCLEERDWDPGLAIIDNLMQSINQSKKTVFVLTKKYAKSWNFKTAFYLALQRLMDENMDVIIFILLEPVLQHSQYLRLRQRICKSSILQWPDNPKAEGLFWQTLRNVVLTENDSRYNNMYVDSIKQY
Briefly: Inhibition of human TLR8 expressed in HEK293 cells assessed as reduction in R848-induced NFkappaB production incubated for 16 hrs by quanti-blue SEAP assay. It counts as cell-based. Put shortly:
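HEK 293-Blue cells stably expressing hTLR7 or hTLR8 with an inducible SEAP reporter were incubated 16 h with compound under 1 µg/mL R848 stimulation. SEAP was read at 620 nm. Data were normalized to the R848 control, and IC50 was taken from concentration-response curves. […] Mean ± s.d., n = 3 independent experiments.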

Data set [1] concerns the target T2, Toll-like receptor 8 (Homo sapiens) (UniProt Q9NR97).
T2 sequence (whole entry): T1 sequence (Q9NR97 whole entry)
The data set can be described thus: Inhibition of human TLR8 expressed in HEK293 cells assessed as reduction in TNFalpha production incubated for 24 hrs by ELISA. It counts as cell-based. (An ELISA detects its analyte on a solid surface through an enzyme-linked reagent.)

In another data set the test system is RAW264.7. Briefly: Cytotoxicity against mouse RAW264.7 cells transfected with human TLR7/8 assessed as reduction in cell viability at 0.5 to 20 uM incubated for 16 hrs by WST-1 assay. Format: cell-based. The following applies: raw264.7, 16 h.
The target in data set [2] is T2, Toll-like receptor 8 (Homo sapiens). Briefly: Inhibition of human TLR8 expressed in HEK293 cells assessed as reduction in TNFalpha-induced NFkappaB production incubated for 16 hrs by quanti-blue SEAP assay. It counts as cell-based. Put shortly: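 HEK 293 hTLR8 SEAP reporter cells were stimulated with recombinant hTNF-α and incubated with compound for 16 h. SEAP absorbance was read at 620 nm and compared with 50% DMSO-treated and untreated wells.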

Data set [3] shares this target. Briefly: Inhibition of human TLR8 expressed in HEK293 cells assessed as reduction in ssRNA-induced NFkappaB production at 5 uM incubated for 16 hrs by quanti-blue SEAP assay. Format: cell-based. Put shortly: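 HEK 293 hTLR8 SEAP reporter cells were stimulated with ssRNA (ssRNA-Lyo-40) and incubated with compound for 16 h. Data were normalized as (raw − untreated)/(ligand + solvent − untreated), with ligand + solvent set as 100%. Mean ± s.d., n = 3 independent experiments.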

Data set [4] concerns THP-1. Briefly: Inhibition of IFN mediated immune response in human THP1 cells assessed as inhibition of 3p-hpRNA-induced RIG1 signalling pathway at 0.5 to 5 uM incubated for 16 hrs by luciferase assay. It counts as functional, cell-based. Put shortly:
(§1)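 THP1-Dual monocytes carrying Lucia luciferase and SEAP reporters were stimulated with 3p-hpRNA (RIG-I agonist) or Y-form dsDNA G3-YSD (cGAS agonist), with or without compound. Secreted Lucia luciferase luminescence was measured as the type I IFN read-out. Mean ± s.d., n = 3 independent experiments.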

For data set [5], the system named is THP-1. Briefly: Inhibition of IFN mediated immune response in human THP1 cells assessed as inhibition of G3-YSD-induced cGAS signalling pathway at 0.5 to 5 uM incubated for 16 hrs by luciferase assay. Format: functional, cell-based. Put shortly: as §1
Data set [6] deals with T2, Toll-like receptor 8 (Homo sapiens). Briefly: Inhibition of human TLR8 expressed in HEK293 cells assessed as reduction in IL1beta production incubated for 24 hrs by ELISA. It counts as cell-based.
The next data set has as its system HEK293. Briefly: Cytotoxicity against human HEK293 cells transfected with human TLR8 assessed as reduction in cell viability at 0.5 to 20 uM incubated for 16 hrs by WST-1 assay. Format: cell-based. The following applies: hek293, 16 h. In general terms: Formazan colour is commonly taken as a measure of viable cells.

Regarding `O=C(Nc1ccc(Oc2cc(C(F)(F)F)cc(C(F)(F)F)c2)cc1)c1c(F)cccc1I`, the half-inhibitory concentration (IC50) (commonly the point on the concentration scale where inhibition reaches its midpoint) on Toll-like receptor 8 came to 1040 nM. The inhibition result in [1], in [2] and in [6] was “Active” in each case. The Activity entry in the data set with RAW264.7 and in the data set on HEK293 was “Non-Toxic” in each case. Further, the inhibition entry (in data set [3]; in the data set with THP-1 [4]; in the data set with THP-1 [5]) was “inactive” in each case.

In the case of `O=[N+]([O-])c1c(I)cccc1Oc1ccc(-c2nnco2)cc1`, on Toll-like receptor 8, the IC50 stood at 300 nM. Besides, the inhibition entry in data set [1], in data set [2], in [3] and in data set [6] was “Active” each time. The Activity entry with RAW264.7 and with HEK293 was “Non-Toxic” each time. The inhibition entry with THP-1 [4] and in the data set on THP-1 [5] was “inactive” in each case.

As for `O=C(Nc1ccc(Oc2cncc(C(F)(F)F)c2)cc1)c1c(F)cccc1Cl`, the IC50 on Toll-like receptor 8 was determined as 2870 nM. Further, the inhibition result in data set [1], in data set [2] and in [6] was “Active” each time. Further, the Activity entry in the data set on RAW264.7 and in the data set with HEK293 was “Non-Toxic” each time. Moreover, the inhibition entry (in data set [3]; with THP-1 [4]; in the data set on THP-1 [5]) was “inactive” throughout.

As to `O=C(Nc1ccc(Oc2cc(C(F)(F)F)cc(C(F)(F)F)c2)cc1)c1c(F)cccc1Cl`, the IC50 at Toll-like receptor 8 was 1640 nM.
